Results taken from ChEMBL document CHEMBL5370673 (ACS Med Chem Lett, 2023).
Calls of active or inactive are those of the source. The rule behind the calls is not given here.

Legend:
[1] = Activation of Mesocestoides corti in TRPM binding site of PZQ expressed in HEK293 cells assessed as effect in cytosolic Ca2+ level measured for 250 sec by […] NW staining based FLIPR assay; type: cell-based
Outline: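 HEK293 cells transiently transfected with the individual TRPMPZQ ortholog (S. mansoni, E. granulosus or M. corti). Cytosolic Ca2+ change read by fluorescence reporter (FLIPR) across increasing analog concentrations. Untransfected HEK293 cells serve as control.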

Schistosoma mansoni [2] = test: Antischistosomal activity against Schistosoma mansoni assessed as maximal effect at <= 320 uM; type: functional, organism-based
[3] = Activation of Schistosoma mansoni in TRPM binding site of PZQ expressed in HEK293 cells assessed as effect in cytosolic Ca2+ level measured for 250 sec by […] NW staining based FLIPR assay; type: cell-based
[4] = tested on: Echinococcus multilocularis; test: Induction of morphological changes in Echinococcus multilocularis MB17 protoscoleces assessed as increase in contraction at 100 uM by cestode motility assay; type: functional, organism-based
[5] = Activation of Echinococcus granulosus in TRPM binding site of PZQ expressed in HEK293 cells assessed as effect in cytosolic Ca2+ level measured for 250 sec by […] NW staining based FLIPR assay; type: cell-based
[6] = tested on: Echinococcus multilocularis; test: Anthelmintic activity against Echinococcus multilocularis MB17 protoscoleces assessed as reduction in motility at 0.001 to 100 uM measured after 0.5 hrs by live cell imaging analysis; type: functional, organism-based; conditions: dose 0.001-100 µM
Outline: (§1)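 E. multilocularis protoscoleces incubated ex vivo across a concentration range. Motility scored at 0.5, 12 and 24 h and expressed as % of DMSO vehicle control (mean ± SEM). IC50 taken from concentration–response curves at each time point.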

Rodentolepis nana [7] = test: Anti-cestodal activity against Hymenolepis nana infected in CF1/W74 mouse assessed as reduction in parasitic flatworms at 500 mg/kg relative to control; type: functional; parameters: scale not given: the % may be the effect or the level left
Schistosoma mansoni [8] = test: Antischistosomal activity against Schistosoma mansoni infected in CF1/W74 mouse assessed as reduction in parasitic flatworms viability at 500 mg/kg administered for 5 days relative to control; type: functional
Schistosoma mansoni [9] = test: Antischistosomal activity against Schistosoma mansoni assessed as maximal effect at <= 3.2 uM; type: functional, organism-based
Rodentolepis nana [10] = test: Anti-cestodal activity against Hymenolepis nana infected in CF1/W74 mouse assessed as reduction in parasitic flatworms at 25 mg/kg relative to control; type: functional; parameters: scale not given: the % may be the effect or the level left
Schistosoma mansoni [11] = test: Antischistosomal activity against Schistosoma mansoni infected in CF1/W74 mouse assessed as reduction in parasitic flatworms viability at 50 mg/kg administered for 5 days relative to control; type: functional; conditions: time 5 day
[12] = tested on: Echinococcus multilocularis; test: Anthelmintic activity against Echinococcus multilocularis MB17 protoscoleces assessed as increase in contraction at 1 uM by live cell imaging analysis; type: functional, organism-based
[13] = tested on: Echinococcus multilocularis; test: Anthelmintic activity against Echinococcus multilocularis MB17 protoscoleces assessed as reduction in motility measured after 24 hrs by live cell imaging analysis; type: functional, organism-based; outline: as §1
[14] = Selectivity ratio of EC50 for activation of Schistosoma mansoni in TRPM binding site of PZQ expressed in HEK293 cells to EC50 for activation of Mesocestoides corti in TRPM binding site of PZQ expressed in HEK293 cells; type: cell-based
[15] = Selectivity ratio of EC50 for activation of Schistosoma mansoni in TRPM binding site of PZQ expressed in HEK293 cells to EC50 for activation of Echinococcus granulosus in TRPM binding site of PZQ expressed in HEK293 cells; type: cell-based
[16] = tested on: Echinococcus multilocularis; test: Anthelmintic activity against Echinococcus multilocularis MB17 protoscoleces assessed as increase in contraction at 30 uM by live cell imaging analysis; type: functional, organism-based
[17] = Mesocestoides corti, HEK293, read-out: EC50
[18] = Echinococcus granulosus, HEK293, read-out: EC50

In the case of `O=C(c1cccnc1)N1CC(=O)N2CCc3ccccc3[C@H]2C1`, the EC50 [1, 17] is reported as 16000 nM, the Activity (Schistosoma mansoni [2]) is reported as “inactive” and the EC50 ([3]; hek293) is reported as “Not Active”. For the same compound, the Activity [4] was “Active”, the EC50 [5, 18] was 22000 nM and the Activity [6] was “Active”. The Activity (Rodentolepis nana [7]) was 100% and the Activity (Schistosoma mansoni [8]; time 5.0 day) was “inactive”.

In the case of `O=C(C1CCCCC1)N1CC(=O)N2CCc3ccccc3[C@@H]2C1` [PRAZIQUANTEL, (R)-], the EC50 [1, 17] is reported as 80 nM, the Activity (Schistosoma mansoni [9]) is reported as “Active” and the Activity (Rodentolepis nana [10]) is reported as 100%. The Activity (Schistosoma mansoni [11]) was 100%.

In the case of `CN(C)c1ccc(C(=O)N2CC(=O)N3CCc4ccccc4C3C2)cc1` (centres undefined), the EC50 ([1]; hek293) is reported as “Not Active”, the Activity (Schistosoma mansoni [2]) is reported as “inactive” and the EC50 ([3]; hek293) is reported as “Not Active”. For the same compound, the Activity (Rodentolepis nana [10]) was 100%, the EC50 ([5]; hek293) was “Not Active” and the Activity (Schistosoma mansoni [8]; time 5 day) was 100%.

For `O=C(C1CCCCC1)N1CC(=O)N2CCc3ccccc3C2C1` (racemic) [PRAZIQUANTEL], the EC50 [1, 17] was 120 nM, the Activity [12] was “Active” and the Activity (Schistosoma mansoni [9]) was “Active”. The Activity (Rodentolepis nana [10]) was 100%, the Activity [13] was “Active” and the Activity (Schistosoma mansoni [11]) was 100%. For the same compound, the Activity [6] was “Active”.

In the case of `Nc1ccc(C(=O)N2CC(=O)N3CCc4ccccc4C3C2)cc1` (centres undefined), the Ratio EC50 [14] is reported as 8, the EC50 [1, 17] is reported as 800 nM and the Activity (Schistosoma mansoni [2]) is reported as “Active”. For the same compound, the Activity (Rodentolepis nana [10]) was 100%, the EC50 [5, 18] was 960 nM and the Ratio EC50 [15] was 8. It also gave an Activity (Schistosoma mansoni [8]; time 5 day) of 100%.

With `O=C(C1CCCCC1)N1CC(=O)N2CCc3ccccc3[C@H]2C1` the EC50 [1, 17] was 1230 nM, the Activity (Schistosoma mansoni [2]) was “Active” and the Activity (Rodentolepis nana [7]) was 100%. For the same compound, the Activity (Schistosoma mansoni [8]; time 5 day) was >90%.

In the case of `CNc1ccc(C(=O)N2CC(=O)N3CCc4ccccc4C3C2)cc1` (centres undefined), the EC50 [1, 17] is reported as > 100000 nM, the Activity (Schistosoma mansoni [2]) is reported as “inactive” and the EC50 ([3]; hek293) is reported as “Not Active”. For the same compound, the Activity (Rodentolepis nana [10]) was 100%, the EC50 [5, 18] was > 100000 nM and the Activity (Schistosoma mansoni [8]; time 5 day) was 100%.

In the case of `O=C(c1cccnc1)N1CC(=O)N2CCc3ccccc3[C@@H]2C1`, the EC50 [1, 17] is reported as 980 nM, the Activity (Schistosoma mansoni [2]) is reported as “inactive” and the EC50 ([3]; Schistosoma mansoni, HEK293, read-out: EC50) is reported as > 100000 nM. The Activity (Rodentolepis nana [10]) was 100%, the Activity [16] was “Active” and the EC50 [5, 18] was 1400 nM. The Activity [6] was “Active” and the Activity (Schistosoma mansoni [8]; time 5 day) was 100%.

For `O=C(c1ccc([N+](=O)[O-])cc1)N1CC(=O)N2CCc3ccccc3C2C1` (centres undefined), the EC50 ([1]; hek293) was “Not Active”, the Activity (Schistosoma mansoni [2]) was “inactive” and the EC50 ([3]; hek293) was “Not Active”. The EC50 ([5]; hek293) was “Not Active”, the Activity (Rodentolepis nana [7]) was 100% and the Activity (Schistosoma mansoni [8]; time 5 day) was <90%.

In the case of `O=C(c1cccnc1)N1CC(=O)N2CCc3ccccc3C2C1` (racemic), the EC50 [1, 17] is reported as 5300 nM, the Activity (Schistosoma mansoni [2]) is reported as “Active” and the EC50 ([3]; hek293) is reported as “Not Active”. For the same compound, the Activity (Rodentolepis nana [10]) was 100%, the EC50 [5, 18] was 2300 nM and the Activity (Schistosoma mansoni [8]; time 5 day) was <90%.

With `O=C(C1CC1)N1CC(=O)N2CCc3ccccc3C2C1` (centres undefined) the EC50 [1, 17] was 65000 nM, the Activity (Schistosoma mansoni [2]) was “inactive” and the EC50 ([3]; hek293) was “Not Active”. For the same compound, the EC50 [5, 18] was 53000 nM, the Activity (Rodentolepis nana [7]) was 100% and the Activity (Schistosoma mansoni [8]; time 5 day) was <90%.

With `N[C@H]1CC[C@@H](C(=O)N2CC(=O)N3CCc4ccccc4C3C2)CC1` (some centres undefined) the EC50 [1, 17] was > 100000 nM, the Activity (Schistosoma mansoni [2]) was “inactive” and the EC50 ([3]; hek293) was “Not Active”. For the same compound, the EC50 [5, 18] was > 100000 nM, the Activity (Rodentolepis nana [7]) was <90% and the Activity (Schistosoma mansoni [8]; time 5.0 day) was “inactive”.
